# Reference: article PMC6531791 (Molecular Metabolism, 2019)
# Columns and labels:
# Format in all cases: in vivo, mouse
# SN DA neurons (TH+) = assay: In situ detection of ROS with dihydroethidium; details: following MPTP exposure, with or without Dln101 pre-treatment; n = 4–6 per group
# Summary of the method: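 Dihydroethidium, 200 μl of a 1 mg/ml stock in 1% DMSO, was injected into the tail vein. Mice were perfused 3 h later. Midbrain sections were co-immunostained for TH. DHE fluorescence intensity was quantified in TH+ cells, n = 4–6 per group.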
# [1] = test system: SN DA neuron mitochondria; assay: Electron microscopy analysis of mitochondrial morphology in SN DA neurons; details: for Mitochondrial average area in SN DA cells / Mitochondrial cytoplasmic coverage: WT mice; for Mitochondrial average area in SN DA cells: vehicle = 0.143 ± 0.004, n = 102–473 per group; for Mitochondrial cytoplasmic coverage: vehicle = 9.94% ± 1.1; for average mitochondrial area in SN DA cells / mitochondrial coverage of cytoplasmic area / mitochondrial units per cell: iCre-DAT MFN2KO animals; for average mitochondrial area in SN DA cells: untreated KO = 0.163 ± 0.005; for mitochondrial coverage of cytoplasmic area: untreated KO = 9.35% ± 0.56; for mitochondrial units per cell: untreated KO = 80 ± 12
# Summary of the method: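 Mice got test peptide (15 nmoles) or saline s.c. daily for 10 days, 15 min before dark onset. […] Perfusion: ice-cold saline, then 4% PFA/15% picric acid/0.1% glutaraldehyde in 0.1M PB. Sections were freeze-thawed and immunolabelled. Mitochondria required visible cristae and a double membrane. Coverage = summed mitochondrial area / (cell − nucleus area), %.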
# microglia in SN = assay: Microglia immunostaining with IBA-1 antibody in SN; details: after MPTP exposure, with or without Dln101 pre-treatment
# Summary of the method: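 Sections were blocked in 5% normal goat serum, 1% BSA, 0.1% glycine and 0.1% L-lysine. Rabbit polyclonal anti-IBA-1 (1:3000) was applied overnight at 4 °C, then a biotinylated secondary with ABC/DAB or avidin-Alexa 488. TH was co-stained.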
# [2] = Accelerating rotarod test, MPTP model; details: WT mice; MPTP after saline, ghrelin or Dln101 pre-treatment; vehicle = 88.9 ± 6.4; mean ± SEM, n = 5–11 per group
# [3] = 1 day after MPTP (15 mg/kg), alone or after Dln101 pre-treatment
structure (smiles),measurement,setting,value
"CN1CC=C(c2ccccc2)CC1 [MPTP, 1-methyl-4-phenyl-1,2,5,6 tetrahydropyridine]",increase in ROS production in SN DA neurons (DHE fluorescence),SN DA neurons (TH+),7.46 fold
same,Mitochondrial average area in SN DA cells,[1]; 4 h after MPTP (15 mg/kg),0.112 ± 0.006 μm^2
same,Mitochondrial cytoplasmic coverage,[1]; 4 h after MPTP (15 mg/kg),8.66% ± 0.68
same,Mitochondrial average area in SN DA cells,[1]; [3],0.176 ± 0.006 μm^2
same,Mitochondrial cytoplasmic coverage,[1]; [3],6.144% ± 0.51
same,average mitochondrial area in SN DA cells,"[1]; 4h after MPTP, n = 421–1456",0.179 ± 0.004
same,mitochondrial coverage of cytoplasmic area,[1]; 4h after MPTP,10.22 ± 0.69%
same,mitochondrial units per cell,[1]; 4h after MPTP,52 ± 6
same,average mitochondrial area in SN DA cells,[1]; 3days after MPTP,0.287 ± 0.006
same,mitochondrial coverage of cytoplasmic area,[1]; 3days after MPTP,23.32 ± 4.21%
same,mitochondrial units per cell,[1]; 3days after MPTP,29 ± 3
same,microglial morphology / activation in SN (IBA1 immunostaining),microglia in SN,microglial activation
same,Latency to fall from the rotarod,[2],51.0 ± 5.0 s
